Measured values from ChEMBL document CHEMBL1800034, “A synthetic 7,8-dihydroxyflavone derivative promotes neurogenesis and exhibits potent antidepressant effect” (J Med Chem, 2010).
The source made the active and inactive calls.

Tests used:
Mus musculus [1] = test: Toxicity in C57BL/6J mouse assessed as affect on complete blood count analysis at 5 mg/kg, po for 3 weeks; format: organism-based; design: dose 5 mg/kg, route oral; details: in vivo, 504 h
How it was run: (§1)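 Mice were dosed orally at 5 mg/kg for 3 weeks, with saline-treated controls. Major organs were examined for pathological changes, and a complete blood count was done.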

Mus musculus [2] = test: Agonist activity at TrkB in C57BL/6J mouse brain assessed as TrkB 706 phosphorylation at 1 mg/kg, po after 4 hrs by immunoblotting; format: functional, organism-based; design: dose 1 mg/kg
How it was run: (§2)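 C57BL/6J mice got a single oral dose of 1 mg/kg. Brains were collected at several time points, about 1 to 16 h after dosing. Lysates were immunoblotted for TrkB phosphorylation and for downstream Akt and MAPK phosphorylation.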

Mus musculus [3] = test: Toxicity in C57BL/6J mouse assessed as pathological changes in heart at 5 mg/kg, po for 3 weeks; format: organism-based; design: dose 5 mg/kg, route oral; details: in vivo, 504 h; how it was run: as §1
[4] = target: BDNF/NT-3 growth factors receptor (Rattus norvegicus) (UniProt Q63604); test: Agonist activity at TrkB in E17 rat primary cortical neurons assessed as AKT phosphorylation at S473 at 500 nM by ELISA; details: Cerebral cortex neuron
Chain of BDNF/NT-3 growth factors receptor (Rattus norvegicus) (Q63604 whole entry): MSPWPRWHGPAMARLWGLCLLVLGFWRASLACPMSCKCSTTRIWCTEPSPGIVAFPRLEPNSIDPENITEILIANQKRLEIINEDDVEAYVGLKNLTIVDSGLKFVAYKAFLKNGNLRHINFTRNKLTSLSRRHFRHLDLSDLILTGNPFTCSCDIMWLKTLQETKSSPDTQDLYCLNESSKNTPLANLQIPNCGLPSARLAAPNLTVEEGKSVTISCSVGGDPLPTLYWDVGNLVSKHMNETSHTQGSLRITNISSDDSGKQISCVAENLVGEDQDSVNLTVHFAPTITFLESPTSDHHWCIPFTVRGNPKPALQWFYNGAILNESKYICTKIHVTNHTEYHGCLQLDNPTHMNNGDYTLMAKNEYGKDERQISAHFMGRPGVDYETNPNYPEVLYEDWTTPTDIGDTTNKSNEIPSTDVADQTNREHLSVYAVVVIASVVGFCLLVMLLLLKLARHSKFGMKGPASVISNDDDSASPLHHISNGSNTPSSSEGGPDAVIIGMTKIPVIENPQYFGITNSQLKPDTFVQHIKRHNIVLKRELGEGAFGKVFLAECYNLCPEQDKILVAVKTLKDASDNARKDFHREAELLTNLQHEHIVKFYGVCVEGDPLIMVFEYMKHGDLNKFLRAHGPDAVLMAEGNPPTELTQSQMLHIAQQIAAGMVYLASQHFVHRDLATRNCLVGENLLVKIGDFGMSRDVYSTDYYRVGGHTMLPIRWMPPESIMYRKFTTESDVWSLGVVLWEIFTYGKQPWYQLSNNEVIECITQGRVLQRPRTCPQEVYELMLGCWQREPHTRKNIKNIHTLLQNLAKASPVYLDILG

[5] = target: BDNF/NT-3 growth factors receptor (Rattus norvegicus) (UniProt Q63604); test: Agonist activity at TrkB in E17 rat primary rat cortical neurons assessed as AKT phosphorylation at Ser 473 after 15 mins by titration assay; format: functional
How it was run: (§3)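 Primary cortical neurons were incubated with graded concentrations, starting at 10 nM, for 15 min. Phospho-Akt Ser473 was measured by sandwich ELISA on 20 µg of lysate. Data come from 2 replicated experiment sets, given as mean ± SEM. Comparisons used one-way ANOVA against control and Student's t-test between compounds.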

Mus musculus [6] = test: Agonist activity at TrkB in C57BL/6J mouse brain assessed as AKT phosphorylation at 1 mg/kg, po after 1 to 16 hrs by immunoblotting; format: functional, organism-based; design: dose 1 mg/kg; how it was run: as §2
Mus musculus [7] = test: Antidepressant activity in TrkB F616A knock in mouse assessed as reduction of immobility time at 5 mg/kg, po administered for 21 days by forced swim test assay in presence of TrkB F616A inhibitor 1NMPP1; format: functional, organism-based; design: dose 5 mg/kg
Mus musculus [8] = test: Agonist activity at TrkB in C57BL/6J mouse brain lysate assessed as TrkB phosphorylation at Y817 at 5 mg/kg, po administered for 21 days by immunoblotting; format: functional, organism-based; design: dose 5 mg/kg
How it was run: (§4)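 Adult male C57BL/6J mice, 8 per group, dosed orally by gavage once daily for 21 days; saline was the vehicle. Brain lysates were immunoblotted with anti-p-TrkA 794 and anti-p-TrkB 817.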

Mus musculus [9] = test: Toxicity in C57BL/6J mouse assessed as pathological changes in lungs at 5 mg/kg, po for 3 weeks; format: organism-based; design: dose 5 mg/kg, route oral; details: in vivo, 504 h; how it was run: as §1
[10] = target: BDNF/NT-3 growth factors receptor (Rattus norvegicus) (UniProt Q63604); test: Agonist activity at TrkB in E17 rat primary cortical neurons at 500 nM after 5 mins by immunoblotting; format: functional, cell-based; details: Cerebral cortex neuron
How it was run: (§5)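 Rat primary cortical neurons were exposed to 500 nM compound for various times between 5 and 180 min. Lysates were immunoblotted for TrkB, Akt and MAPK phosphorylation.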

[11] = target: BDNF/NT-3 growth factors receptor (Rattus norvegicus) (UniProt Q63604); test: Agonist activity at TrkB in E17 rat primary cortical neurons at 500 nM after 30 to 180 mins by immunoblotting; format: functional, cell-based; details: Cerebral cortex neuron; how it was run: as §5
[12] = target: BDNF/NT-3 growth factors receptor (Rattus norvegicus) (UniProt Q63604); test: Agonist activity at TrkB in E17 rat primary rat cortical neurons assessed as AKT phosphorylation at Ser 473 at 100 nM after 15 mins by titration assay; format: functional; how it was run: as §3
[13] = target: BDNF/NT-3 growth factors receptor (Rattus norvegicus) (UniProt Q63604); test: Agonist activity at TrkB in E17 rat primary rat cortical neurons assessed as AKT phosphorylation at Ser 473 at 500 nM after 15 mins by ELISA; format: functional
Mus musculus [14] = test: Agonist activity at TrkB in C57BL/6J mouse brain assessed as MAPK phosphorylation at 1 mg/kg, po after 1 to 16 hrs by immunoblotting; format: functional, organism-based; design: dose 1 mg/kg; how it was run: as §2
Mus musculus [15] = test: Induction of neurogenesis in C57BL/6J mouse hippocampus dentate gyrus assessed as progenitor cell proliferation at 5 mg/kg, po administered for 21 days by DAPI and BrdU staining based fluorescence microscopy; format: functional, organism-based; design: dose 5 mg/kg
How it was run: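 Adult male C57BL/6J mice were gavaged at 5 mg/kg for 21 days and then given BrdU at 50 mg/kg i.p. Mice were perfused with 4% paraformaldehyde 2 h later. Paraffin sections had citrate antigen retrieval and 2 N HCl treatment, then were stained with anti-BrdU-FITC at 4 °C for 16 h and with DAPI. BrdU-positive cells in the dentate gyrus were counted by fluorescence microscopy.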

Mus musculus [16] = test: Toxicity in C57BL/6J mouse assessed as pathological changes in liver at 5 mg/kg, po for 3 weeks; format: organism-based; design: dose 5 mg/kg, route oral; details: in vivo, 504 h; how it was run: as §1
[17] = target: BDNF/NT-3 growth factors receptor (Rattus norvegicus) (UniProt Q63604); test: Agonist activity at TrkB in E17 rat primary cortical neurons assessed as MAPK phosphorylation at 500 nM by ELISA; details: Cerebral cortex neuron
Mus musculus [18] = test: Agonist activity at TrkA in C57BL/6J mouse brain lysate assessed as TrkA phosphorylation at Y794 at 5 mg/kg, po administered for 21 days by immunoblotting; format: functional, organism-based; design: dose 5 mg/kg; how it was run: as §4
Mus musculus [19] = test: Toxicity in C57BL/6J mouse assessed as pathological changes in brain cortex at 5 mg/kg, po for 3 weeks; format: organism-based; design: dose 5 mg/kg, route oral; details: in vivo, 504 h; how it was run: as §1
Mus musculus [20] = test: Neuroprotective activity in TrkB F616A knock in mouse assessed as inhibition of kainic acid-induced caspase 3 activation in brain homogenates at 5 mg/kg, po administered 4 hrs prior to kainic acid challenge measured after 4 days by immunoblotting in presence of TrkB F616A inhibitor 1NMPP1; format: functional, organism-based; design: dose 5 mg/kg
How it was run: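 TrkB F616A knock-in mice, 2–3 months old, were given 1NMPP1 at 25 µM in drinking water one day beforehand. They were then gavaged with compound at 5 mg/kg, followed 4 h later by kainic acid at 20 mg/kg. Brains were taken 4 days later, homogenized and ultracentrifuged. 40 µg of supernatant was immunoblotted.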

Mus musculus [21] = test: Agonist activity at TrkB in C57BL/6J mouse brain assessed as TrkB 706 phosphorylation at 1 mg/kg, po at 1 hr by immunoblotting; format: functional, organism-based; design: dose 1 mg/kg; how it was run: as §2
Mus musculus [22] = test: Toxicity in C57BL/6J mouse assessed as pathological changes in muscle at 5 mg/kg, po for 3 weeks; format: organism-based, Muscle tissue; design: dose 5 mg/kg, route oral; details: in vivo, 504 h; how it was run: as §1
[23] = target: BDNF/NT-3 growth factors receptor (Rattus norvegicus) (UniProt Q63604); test: Agonist activity at TrkB in E17 rat primary cortical neurons at 500 nM after 10 mins by immunoblotting; format: functional, cell-based; details: Cerebral cortex neuron; how it was run: as §5
Mus musculus [24] = test: Toxicity in C57BL/6J mouse assessed as pathological changes in kidney at 5 mg/kg, po for 3 weeks; format: organism-based; design: dose 5 mg/kg, route oral; details: in vivo, 504 h; how it was run: as §1
Mus musculus [25] = test: Agonist activity at TrkB in C57BL/6J mouse brain assessed as AKT phosphorylation at Ser473 at 1 mg/kg, po after 1 to 16 hrs by immunoblotting; format: functional, organism-based; design: dose 1 mg/kg; how it was run: as §2
[26] = target: BDNF/NT-3 growth factors receptor (Rattus norvegicus) (UniProt Q63604); test: Agonist activity at TrkB in E16 rat embryonic cortical neurons assessed as inhibition of glutamate-induced caspase 3 activation at 10 nM after 30 mins followed by 16 hrs of 50 uM glutamate-challenge by ELISA; format: functional
How it was run: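 Cortical neurons from E16 rat embryos were pretreated with the indicated compound concentrations for 30 min. They were then challenged with 50 µM glutamate for 16 h. Active caspase-3 in the lysates was measured by ELISA.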

[27] = target: BDNF/NT-3 growth factors receptor (Rattus norvegicus) (UniProt Q63604); test: Agonist activity at TrkB in E17 rat primary rat cortical neurons assessed as AKT phosphorylation at Ser 473 at 10 nM after 15 mins by titration assay; format: functional; how it was run: as §3

CN(C)c1ccc(-c2cc(=O)c3ccc(O)c(O)c3o2)cc1
active: Activity (Mus musculus [2]) | Activity [4] | Activity [5] Dose-dependent effect | Activity (Mus musculus [6]) | Activity (Mus musculus [8]) | Activity [10] | Activity [12] | Activity [13] | Activity (Mus musculus [14]) | Activity (Mus musculus [15]) | Activity [17] | Activity (Mus musculus [21]) | Activity [23] | Activity (Mus musculus [25]) | inhibition [26] | Activity [27]
Non-toxic: Activity (Mus musculus [1]) | Activity (Mus musculus [3]) | Activity (Mus musculus [9]) | Activity (Mus musculus [16]) | Activity (Mus musculus [19]) | Activity (Mus musculus [22]) | Activity (Mus musculus [24])
inactive: Activity (Mus musculus [7]) | Activity [11] | Activity (Mus musculus [18]) | inhibition (Mus musculus [20])
